# Source: PubChem (several laboratories)
# The list is not random: actives were taken first. Their share in the collection is about 2.1%.
# PP1 inh = counter-screen for PP5 inhibitors: inhibitors of human PP1-alpha | AID 2235 | P62136 | 0.9% of 320,000 active | inhibition, % at 6.7 µM | purified PP1alpha, OMFP fluorescence;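 active means inhibition above the mean inhibition of all tested compounds plus 3 SD, computed separately for each screening campaign, cut at about 15% in these data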
# Apaf-1 inh = inhibitors of human Apaf-1 apoptosome; reconstituted apoptosome caspase-3 activity, DEVD-Rh110 fluorescence; inhibition, % at 20 µM; 0.71% of 330,000 active; AID 489030; active means inhibition of at least 40% at 20 µM;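 further: plate controls were DMSO wells for no effect and DEVD-CHO caspase inhibitor wells for full effect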
# Target sequence (O14727 whole entry, looked up): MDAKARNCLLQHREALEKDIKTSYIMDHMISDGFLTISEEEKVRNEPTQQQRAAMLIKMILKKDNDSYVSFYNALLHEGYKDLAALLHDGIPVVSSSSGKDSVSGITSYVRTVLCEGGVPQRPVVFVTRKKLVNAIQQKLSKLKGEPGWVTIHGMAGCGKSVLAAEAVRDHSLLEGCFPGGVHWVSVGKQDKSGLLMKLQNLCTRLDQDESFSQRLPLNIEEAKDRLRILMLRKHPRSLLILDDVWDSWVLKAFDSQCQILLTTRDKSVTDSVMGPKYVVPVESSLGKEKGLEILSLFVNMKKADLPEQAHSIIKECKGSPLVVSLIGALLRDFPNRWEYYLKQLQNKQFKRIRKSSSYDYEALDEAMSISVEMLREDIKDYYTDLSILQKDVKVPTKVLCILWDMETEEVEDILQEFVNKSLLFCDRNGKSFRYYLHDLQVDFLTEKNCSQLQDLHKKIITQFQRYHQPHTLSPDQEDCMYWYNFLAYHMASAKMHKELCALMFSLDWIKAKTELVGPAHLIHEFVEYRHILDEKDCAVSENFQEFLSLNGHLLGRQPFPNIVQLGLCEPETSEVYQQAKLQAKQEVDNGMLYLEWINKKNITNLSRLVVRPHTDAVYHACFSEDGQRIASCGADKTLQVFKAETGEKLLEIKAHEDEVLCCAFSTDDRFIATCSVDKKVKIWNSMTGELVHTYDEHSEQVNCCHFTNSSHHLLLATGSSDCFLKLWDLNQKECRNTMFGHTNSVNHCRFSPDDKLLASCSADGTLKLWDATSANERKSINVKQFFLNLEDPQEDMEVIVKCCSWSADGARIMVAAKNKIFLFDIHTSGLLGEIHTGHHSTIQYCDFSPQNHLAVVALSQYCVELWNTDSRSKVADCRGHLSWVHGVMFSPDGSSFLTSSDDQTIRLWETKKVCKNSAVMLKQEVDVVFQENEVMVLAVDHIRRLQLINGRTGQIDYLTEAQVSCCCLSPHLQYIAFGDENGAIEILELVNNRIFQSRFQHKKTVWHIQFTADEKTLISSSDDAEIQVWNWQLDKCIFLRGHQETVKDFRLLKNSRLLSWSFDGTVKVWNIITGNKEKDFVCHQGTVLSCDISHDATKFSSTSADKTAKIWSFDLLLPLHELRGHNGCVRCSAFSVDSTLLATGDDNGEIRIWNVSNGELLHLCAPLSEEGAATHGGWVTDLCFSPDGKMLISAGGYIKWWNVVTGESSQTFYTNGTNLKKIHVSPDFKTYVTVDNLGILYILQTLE
#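 Material: reconstituted apoptosome with Apaf-1, cytochrome c, caspase-9, procaspase-3, dATP; medium: pH 7.5 Hepes buffer with CHAPS, BSA, DTT; also added: cytochrome c and DEVD-Rh110 substrate; timing: 30 min plus 50 min, RT; signal: Rh110 fluorescence intensity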
# TDP2 absorb = TDP2 (human) inhibition, absorbance primary screen; O95551; recombinant TDP2, T5PNP hydrolysis, p-nitrophenol absorbance 415 nm; inhibition, % at 12.8 µM; 0.34% of 370,000 active;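 active means inhibition above the mean of all tested compounds plus 3 SD, set per campaign, cut at about 25% in these data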;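 further: 0% = DMSO with enzyme and 100% = buffer with substrate but no TDP2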
#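 System – recombinant human TDP2 · Quantity – TDP2 enzyme at 120 nM final · Doses – single concentration, 12.8 µM nominal, with 1% DMSO · Incubation – 2 h at 37 °C · Measured by – epi absorbance of p-nitrophenol freed from T5PNP by hydrolysis · Read-out – % inhibition relative to enzyme-containing and enzyme-free wells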
# GSTO1 inh = GSTO1 inhibition, counter-screen for RBBP9 inhibitors | inhibition, % at 5.96 µM | P78417 | recombinant GSTO1, activity-based probe fluorescence polarization | 1.1% of 300,000 active;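 active means inhibition above the campaign mean inhibition plus 3 SD, cut at about 35% in these data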;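 further: 0% = GSTO1-1 with DMSO and 100% = wells lacking GSTO1-1 enzyme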
# PP5 inh = blocks human protein phosphatase 5 activity. inhibition, % at 6.7 µM. 0.18% of 320,000 active. AID 1987. purified PP5c, OMFP substrate fluorescence;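 active means inhibition above the campaign's mean inhibition across all tested compounds plus 3 SD, cut at about 9.5% in these data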;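 further: 0% = DMSO only and 100% = 100 µM cantharidin control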
# PP1 inh confirm = confirmation of human PP1 phosphatase inhibitors; 52% of 1,900 active; purified PP1alpha, OMFP substrate fluorescence; AID 2358; shares compounds with PP1 inh; inhibition, % at 6.7 µM;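 active means mean PP1 inhibition above a set limit taken from the earlier primary screen, cut at about 15% in these data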
# PP5 inh counter = PP5 phosphatase inhibition, counter-screen for PP1 inhibitors | shares compounds with PP1 inh | purified PP5c, OMFP fluorescence | inhibition, % at 6.7 µM | 4% of 1,900 active;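 active means mean PP5 inhibition over triplicate wells above about 9.5% taken from the earlier PP1 screen, limit read from the data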
# Apaf-1 inh conf = confirmation of Apaf-1 inhibitors. reconstituted apoptosome, caspase-3 DEVD-Rh110 fluorescence. shares compounds with Apaf-1 inh. AID 504614. inhibition, % at 20 µM. 25% of 1,800 active;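 active means mean inhibition of at least 40% at 20 µM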;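 further: plate controls were DMSO wells for no effect and DEVD-CHO caspase inhibitor control wells for full effect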
# Rh110 quench = interferes with Rh110 fluorescence, flagging false Apaf-1 inhibitors. shares compounds with Apaf-1 inh. Rh110 fluorescence interference, quenched caspase reaction. activation (fluorescence interference), % at 20 µM. 1,800 tested, under 10 active. AID 504615;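 active means signal rise of 40% or more at 20 µM, treated as a fluorescence artifact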
# Fluor interf inh = shows fluorescence interference in the Apaf-1 inhibitor assay format. shares compounds with Apaf-1 inh. fluorescence interference counterscreen, Apaf-1 assay format. IC50, µM. 460 tested, under 10 active; call rule not given here
# Active calls of the source: *; / = not tested or not shown.
SMILES,PP1 inh,Apaf-1 inh,TDP2 absorb,GSTO1 inh,PP5 inh,PP1 inh confirm,PP5 inh counter,Apaf-1 inh conf,Rh110 quench,Fluor interf inh
COc1ccc(CNC(=O)COC(=O)c2c(NC(C)=O)sc(C)c2C)cc1OC,/,/,9,/,/,/,/,/,/,/
C#CCOCCOCCOCCNc1nc(N2CCN(C(=O)[C@H](Cc3ccc(O)cc3)n3cc([C@@H](N)C(C)CC)nn3)CC2)nc(N2CCN(C(=O)[C@H](Cc3cc4ccccc4[nH]3)n3cc([C@@H](N)Cc4ccc(O)cc4)nn3)CC2)n1 (some centres undefined),22*,56*,/,9,4,-10,-1,/,/,/
C#CCOCCOCCOCCNc1nc(N2CCN(C(=O)CCCCCCCCCCNC(=O)[C@H](CCCCN)n3cc(C)nn3)CC2)nc(N2CCN(C(=O)CCCCCCCCCCNC(=O)[C@H](CCCN=C(N)N)n3cc(C[C@@H](C)CC)nn3)CC2)n1,53*,75*,/,-5,5,50*,0,57*,4,>100
CCN(CC)c1ccc(/C=N/NC(=O)c2ccco2)c(O)c1,-4,3,-22,-7,2,/,/,/,/,/
CCC(C)(C)c1ccc(OCCCC[n+]2cccc(C)c2C)c(C(C)(C)CC)c1,20*,69*,-8,-4,2,-3,1,54*,19,>100
Cc1cc(SCC(=O)N/N=C/c2ccc(O)c(O)c2O)c(C)cc1Br,35*,49*,-3,18,3,33*,-1,31,8,/
CC(=O)Nc1ccc(NC(=O)CSCc2ccccc2Cl)cc1,-1,-19,-7,7,-1,/,/,/,/,/
C#CCOCCOCCOCCNc1nc(N2CCN(C(=O)[C@H]([C@@H](C)CC)n3cc([C@@H](N)Cc4ccc(O)cc4)nn3)CC2)nc(N2CCN(C(=O)[C@H](Cc3cc4ccccc4[nH]3)n3cc([C@@H](N)CC(C)C)nn3)CC2)n1,28*,63*,/,-7,0,-13,-4,30,-3,/
CCN(CC(O)CON=C1c2ccccc2-c2ccccc21)S(=O)(=O)c1ccc(C)cc1 (centres undefined),1,15,-8,-12,5,/,/,/,/,/
C#CCOCCOCCOCCNc1nc(N2CCN(C(=O)[C@H]([C@@H](C)CC)n3cc([C@@H](N)CC(C)C)nn3)CC2)nc(N2CCN(C(=O)[C@H](Cc3cc4ccccc4[nH]3)n3cc([C@@H](N)Cc4ccc(O)cc4)nn3)CC2)n1,25*,56*,/,5,7,-15,6,7,-1,/
COc1cc(NC(=O)C2CCCN(S(=O)(=O)c3cc(OC)ccc3OC)C2)cc(OC)c1 (centres undefined),/,/,4,/,/,/,/,/,/,/
CCCCCCCCCCCCCCCC[N+](C)(C)CCN(Cc1ccc(OC)cc1)c1ncccn1,69*,98*,/,4,11*,35*,7,92*,30,>100
CCCOc1ccc(F)cc1-c1cc(C(=O)NC(C)C)[nH]n1,/,/,-1,/,/,/,/,/,/,/
COC(=O)C1CN(Cc2cn(Cc3ccc(Cl)cc3)nn2)CCS(=O)(=O)N1Cc1ccc(C)cc1 (centres undefined),/,/,0,/,/,/,/,/,/,/
COc1ccc(CNC[C@@H](CCCCN(C)Cc2ccc(OC)cc2)N2C[C@H](c3ccccc3)N(CCc3ccc(Cl)c(Cl)c3)C(=O)C2=O)cc1,39*,49*,/,-2,5,13,-1,51*,7,>100
COc1cc(C=NNC(=O)CN2CCN(Cc3ccc(C)cc3)CC2)cc(OC)c1O,/,/,-4,/,/,/,/,/,/,/
O=C(CCc1ccccc1)N[C@H]1[C@H](O)CCC[C@]12C(=O)N(Cc1ccccc1)c1ccccc12,/,/,5,/,/,/,/,/,/,/
O=C(COc1ccc(F)cc1)Nc1nc(-c2ccccn2)cs1,27*,3,-12,7,5,35*,-3,/,/,/
Cc1ccc(C2(C)NC(=O)N(CC(=O)Nc3nc(-c4ccccn4)cs3)C2=O)cc1 (centres undefined),26*,5,-3,-7,2,43*,5,/,/,/
COc1ccc(C)c2sc(N(CCCN(C)C)C(=O)c3ccc(S(=O)(=O)N4CCc5ccccc5C4)cc3)nc12,5,/,-13,13,2,/,/,/,/,/
Cc1n[nH]c(C)c1S(=O)(=O)NC(C)Cc1ccccn1 (centres undefined),/,/,1,/,/,/,/,/,/,/
CCN(CC)CCOC(=O)c1ccc(N/C=C(/C#N)c2nc(-c3ccc(OC)c(OC)c3)cs2)cc1,66*,55*,12,7,2,35*,-1,67*,12,>100
C#CCOCCOCCOCCNc1nc(N2CCOCC2)nc(N2CCN(C(=O)[C@H]([C@@H](C)O)n3cc(CCCCN)nn3)CC2)n1,1,2,-1,2,3,/,/,/,/,/
CC1(C)CCC(C)(C)c2cc(NC(=O)c3ccc(C(=O)O)cc3)ccc21,/,/,1,/,/,/,/,/,/,/
O=C(CSc1nnc(-c2ccccn2)n1-c1ccccc1)c1ccc(F)cc1,/,/,5,/,/,/,/,/,/,/
CC(=O)NC(c1ccccc1)c1cc(Cl)c2cccnc2c1O (centres undefined),14,-3,-15,-3,5,/,/,/,/,/
CCCCCCSc1cccc(-c2nc3cc(C)ccn3c2NCc2ccccc2)c1,19*,40*,14,0,3,4,0,21,11,/
Cc1cccc([C@@H]2[C@@H]3C(=O)N(Cc4ccccc4)C(=O)[C@@H]3[C@]3(Cc4ccc(Cl)cc4)C(=O)N(c4ccccc4)C(=O)N23)c1,0,9,9,0,1,/,/,/,/,/
CCc1ccc(-c2cc(C)no2)cc1S(=O)(=O)NCc1ccccc1OC,-1,17,-7,-13,0,/,/,/,/,/
COc1cc(/C=C2/SC(=S)N(Cc3ccccc3)C2=O)ccc1OCC(=O)O,20*,21,15,-10,2,12,-1,/,/,/
